Laboratory results from ChEMBL document CHEMBL4350966 (J Med Chem, 2019).

Legend:
fMet-Leu-Phe receptor [1] = target: T1, fMet-Leu-Phe receptor (Homo sapiens, UniProt P21462); test: Biased agonist activity at human FPR1 expressed in FlpIn-CHO cells assessed as intracellular calcium mobilization by Fluo-4-AM dye based fluorescence assay; type: functional, cell-based
T1 sequence (P21462 whole entry): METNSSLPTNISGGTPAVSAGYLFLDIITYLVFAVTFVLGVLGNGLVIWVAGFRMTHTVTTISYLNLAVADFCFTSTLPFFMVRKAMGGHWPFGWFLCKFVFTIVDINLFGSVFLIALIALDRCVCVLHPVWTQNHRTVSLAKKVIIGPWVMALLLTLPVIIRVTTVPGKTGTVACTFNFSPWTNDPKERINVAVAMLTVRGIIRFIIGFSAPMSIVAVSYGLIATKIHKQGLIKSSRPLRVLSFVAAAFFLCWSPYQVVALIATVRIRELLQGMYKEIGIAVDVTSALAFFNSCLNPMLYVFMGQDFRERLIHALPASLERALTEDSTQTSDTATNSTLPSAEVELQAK
Method in brief: (§1)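 Agonist transduction coefficients (Log(τ/KA)) for each signaling output estimated with an extension of the Black-Leff operational model. Values normalized to a reference ligand and to Ca2+ mobilization as reference pathway, giving ΔLog(τ/KA) and Log(bias factors). Data are mean ± SEM of 4 independent experiments, each performed in duplicate.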

fMet-Leu-Phe receptor [2] = target: T1, fMet-Leu-Phe receptor; test: Biased agonist activity at human FPR1 expressed in FlpIn-CHO cells assessed as stimulation of ERK1/2 phosphorylation measured after 7 mins by Alphascreen assay; type: cell-based; method in brief: as §1
[3] = Intrinsic clearance in mouse liver microsomes assessed per mg protein; type: ADME, Microsome
Method in brief: (§2)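 Intrinsic clearance measured in vitro in mouse and human liver microsomes; reported as μL/min/mg protein.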

[4] = Kinetic solubility of the compound at pH 2; type: physicochemical; conditions: buffer, read-out: Kinetic_solubility
Method in brief: (§3)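 Kinetic solubility measured by nephelometry at pH 2.0 and pH 6.5; reported in μg/mL.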

[5] = Kinetic solubility of the compound at pH 6.5; type: physicochemical; conditions: buffer, read-out: Kinetic_solubility; method in brief: as §3
[6] = Protein binding in human plasma by chromatographic method; type: ADME, cell-free; conditions: read-out: PPB (converted)
Method in brief: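 Human plasma protein binding estimated by a chromatographic method; reported as percent bound.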

[7] = Lipophilicity, log P of the compound by chromatographic method; type: physicochemical
Method in brief: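 Lipophilicity ([…]) measured chromatographically.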

[8] = target: T2, N-formyl peptide receptor 2 (Homo sapiens, UniProt P25090); test: Biased agonist activity at human FPR2 expressed in FlpIn-CHO cells assessed as intracellular calcium mobilization by Fluo-4-AM dye based fluorescence assay; type: functional, cell-based; method in brief: as §1
T2 sequence (P25090 whole entry): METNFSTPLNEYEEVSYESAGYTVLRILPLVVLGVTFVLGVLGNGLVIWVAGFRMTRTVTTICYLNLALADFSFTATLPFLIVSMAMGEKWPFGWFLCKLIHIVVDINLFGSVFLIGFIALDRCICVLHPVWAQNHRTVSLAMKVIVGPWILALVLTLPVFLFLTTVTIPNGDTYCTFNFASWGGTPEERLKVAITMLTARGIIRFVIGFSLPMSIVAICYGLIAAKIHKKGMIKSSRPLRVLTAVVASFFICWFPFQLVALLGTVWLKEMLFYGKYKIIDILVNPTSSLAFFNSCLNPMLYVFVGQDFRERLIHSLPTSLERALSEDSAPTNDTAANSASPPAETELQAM

[9] = target: T2, N-formyl peptide receptor 2; test: Biased agonist activity at human FPR2 expressed in FlpIn-CHO cells assessed as stimulation of ERK1/2 phosphorylation measured after 7 mins by Alphascreen assay; type: cell-based; method in brief: as §1
[10] = target: T3, fMet-Leu-Phe receptor (Homo sapiens) (UniProt P21462); test: Bias factor, transduction co-efficient for biased agonist activity at human FPR1 expressed in FlpIn-CHO cells assessed as stimulation of ERK1/2 phosphorylation relative to 1-(4-chlorophenyl)-3-(5-isopropyl-1-methyl-3-oxo-2-phenyl-2,3-dihydro-1H-pyrazol-4-yl)urea to transduction co-efficient for …; type: functional, cell-based
T3 sequence (whole entry): T1 sequence (P21462 whole entry)

[11] = Intrinsic clearance in human liver microsomes assessed per mg protein; type: ADME, Microsome; method in brief: as §2

Row | SMILES | EC50 (fMet-Leu-Phe receptor [1]; read-out: pEC50 (converted)) | EC50 (fMet-Leu-Phe receptor [2]; read-out: pEC50 (converted)) | other results
1 | COc1ccccc1Cc1cc(C)nn(CC(=O)Nc2ccc(OC(F)(F)F)cc2)c1=O | > 100 µM | > 100 µM | 
2 | CCCCC(C(=O)Nc1ccc(Br)cc1)n1nc(C)cc(Cc2cccc(OC)c2)c1=O (stereo not drawn) | 11.5 µM | 0.148 µM | 
3 | COc1ccccc1Cc1cc(C)nn(CC(=O)Nc2ccc(Cl)cc2Cl)c1=O | > 100 µM | > 100 µM | 
4 | COc1ccccc1Cc1cc(C)nn(CC(=O)Nc2c(F)cc(Cl)cc2F)c1=O | > 100 µM | > 100 µM | 
5 | COc1ccccc1Cc1cc(C)nn(CC(=O)Nc2ccccc2Cl)c1=O | > 100 µM | > 100 µM | 
6 | COc1cccc(Cc2cc(C)nn(CC(=O)Nc3ccc(Cl)cc3F)c2=O)c1 | > 100 µM | 5.62 µM | 
7 | COc1cccc(Cc2cc(C)nn(CC(=O)Nc3ccc(Cl)cc3)c2=O)c1OC | 0.224 µM | 0.17 µM | 
8 | COc1ccccc1Cc1cc(C)nn(C(C(=O)Nc2ccc(Cl)cc2)C(C)C)c1=O (stereo not drawn) | > 100 µM | 2.82 µM | 
9 | COc1ccccc1Cc1cc(C)nn(CC(=O)Nc2cccc(Cl)c2)c1=O | > 100 µM | > 100 µM | 
10 | COc1cccc(Cc2cc(C)nn(C(C)C(=O)Nc3ccccc3Cl)c2=O)c1 (stereo not drawn) | > 100 µM | > 100 µM | 
11 | COc1cccc(Cc2cc(C)nn(C(C)C(=O)Nc3ccccc3F)c2=O)c1 (stereo not drawn) | > 100 µM | > 100 µM | 
12 | CCCC(C(=O)Nc1ccc(Cl)cc1)n1nc(C)cc(Cc2ccccc2OC)c1=O (stereo not drawn) | 9.77 µM | 6.31 µM | 
13 | COc1cccc(OC)c1Cc1cc(C)nn(CC(=O)Nc2ccc(Cl)cc2)c1=O | 2.82 µM | 2.63 µM | 
14 | COc1ccccc1Cc1cc(C)nn(CC(=O)Nc2ccc(Cl)cc2F)c1=O | > 100 µM | > 100 µM | 
15 | CCCCC(C(=O)Nc1ccc(Cl)cc1)n1nc(C)cc(Cc2ccccc2OC)c1=O (stereo not drawn) |  |  | microsomal CLint [3]: 233 µL/min/mg; solubility kinetic [4]: < 0.78 µg/mL; solubility kinetic [5]: < 0.78 µg/mL; fraction unbound [6]: 0.016; logP [7]: 5.2; EC50 [8]: 0.0513 µM; EC50 [9]: 0.0708 µM; EC50 (fMet-Leu-Phe receptor [1]): 0.891 µM; EC50 (fMet-Leu-Phe receptor [2]; read-out: EC50): 0.083 µM; fold change (FC) [10]: 20
16 | COc1ccccc1Cc1cc(C)nn(C(C(=O)Nc2ccc(Cl)cc2)C2CC2)c1=O (stereo not drawn) | > 100 µM | > 100 µM | 
17 | Cc1cc(Cc2ccc(F)cc2)c(=O)n(CC(=O)Nc2c(F)cc(F)cc2[N+](=O)[O-])n1 | > 100 µM | > 100 µM | 
18 | COc1ccc(OC)c(Cc2cc(C)nn(CC(=O)Nc3ccc(Cl)cc3)c2=O)c1 | 6.31 µM |  | 
19 | CCC(C(=O)Nc1ccc(Cl)cc1)n1nc(C)cc(Cc2ccccc2OC)c1=O (stereo not drawn) | > 100 µM | 1.86 µM | 
20 | Cc1cc(Cc2cccc(F)c2)c(=O)n(C(C)C(=O)Nc2ccc(Br)cc2)n1 (stereo not drawn) | > 100 µM |  | 
21 | CCc1ccc(NC(=O)Cn2nc(C)cc(Cc3ccccc3OC)c2=O)cc1 | > 100 µM |  | 
22 | COc1ccccc1Cc1cc(C)nn(CC(=O)Nc2ccc(Cl)cc2)c1=O | > 100 µM |  | 

Row | SMILES | EC50 (fMet-Leu-Phe receptor [1]; read-out: pEC50 (converted)) | EC50 (fMet-Leu-Phe receptor [2]; read-out: pEC50 (converted)) | other results
23 | CCCCC(C(=O)Nc1ccc(Br)cc1)n1nc(C)cc(Cc2ccccc2OC)c1=O (stereo not drawn) | > 100 µM | 0.331 µM | 
24 | CCCCC(C(=O)Nc1ccc(Cl)cc1)n1nc(C)cc(Cc2cccc(OC)c2OC)c1=O (stereo not drawn) | 0.055 µM | 0.0933 µM | EC50 [8]: 0.0525 µM; EC50 [9]: 0.0617 µM
25 | COc1cccc(Cc2cc(C)nn(C(C)C(=O)Nc3ccc(Cl)cc3)c2=O)c1 (stereo not drawn) | 6.17 to 25.1 µM |  | microsomal CLint [11]: 273 µL/min/mg; solubility kinetic [4]: < 1.6 µg/mL; solubility kinetic [5]: < 1.6 µg/mL; fraction unbound [6]: 0.026; logP [7]: 4; EC50 [8]: > 100 µM; EC50 [9]: 9.55 µM
26 | COc1ccc(NC(=O)Cn2nc(C)cc(Cc3ccccc3OC)c2=O)cc1 | > 100 µM |  | 
27 | COc1cccc(Cc2cc(C)nn(C(C)C(=O)Nc3cccc(F)c3)c2=O)c1 (stereo not drawn) | > 100 µM |  | 
28 | Cc1cc(Cc2ccc(F)cc2)c(=O)n(C(C)C(=O)Nc2ccc(Br)cc2)n1 (stereo not drawn) | > 100 µM |  | 
29 | COc1ccccc1Cc1cc(C)nn(C(C)C(=O)Nc2ccc(Cl)cc2)c1=O (stereo not drawn) | 17.4 µM | 1.38 µM | 
30 | COc1cccc(Cc2cc(C)nn(C(C)C(=O)Nc3ccc(Cl)cc3)c2=O)c1OC (stereo not drawn) | 0.155 µM | 0.145 µM | 
31 | COc1ccccc1Cc1cc(C)nn(CC(=O)Nc2cccc(C#N)c2)c1=O | > 100 µM | > 100 µM | 
32 | COc1ccccc1Cc1cc(C)nn(C(C)C(=O)Nc2ccc(Br)cc2)c1=O (stereo not drawn) | > 100 µM |  | 
33 | COc1cccc(Cc2cc(C)nn(CC(=O)Nc3c(F)cc(Cl)cc3F)c2=O)c1 | > 100 µM | > 100 µM | 
34 | CCCCC(C(=O)Nc1ccc(Br)cc1)n1nc(C)cc(Cc2cccc(OC)c2OC)c1=O (stereo not drawn) | 0.00646 µM | 0.245 µM | 
35 | Cc1cc(Cc2ccc(F)cc2)c(=O)n(CC(=O)Nc2ccc(Br)cc2[N+](=O)[O-])n1 | > 100 µM | > 100 µM | 
36 | COc1cccc(Cc2cc(C)nn(C(C)C(=O)Nc3cccc(Cl)c3)c2=O)c1 (stereo not drawn) | > 100 µM | > 100 µM | 
37 | COc1ccccc1Cc1cc(C)nn(CC(=O)Nc2ccccc2C#N)c1=O | > 100 µM | > 100 µM | 
38 | COc1cccc(Cc2cc(C)nn(C(C)C(=O)Nc3ccc(F)cc3)c2=O)c1 (stereo not drawn) | > 100 µM |  | 
39 | Cc1cc(Cc2ccccc2F)c(=O)n(C(C)C(=O)Nc2ccc(Br)cc2)n1 (stereo not drawn) | > 100 µM |  | 
40 | CCCCC(C(=O)Nc1ccc(Cl)cc1)n1nc(C)cc(Cc2cccc(OC)c2)c1=O (stereo not drawn) | 5.25 µM | 0.126 µM | 
41 | CCCCC(C(=O)Nc1ccc(Cl)cc1)n1nc(C(F)(F)F)cc(Cc2ccccc2OC)c1=O (stereo not drawn) | > 100 µM | > 100 µM | 
42 | COc1ccccc1Cc1cc(C)nn(CC(=O)Nc2ccc(C#N)cc2)c1=O | > 100 µM | > 100 µM | 
43 | COc1ccccc1Cc1cc(C(F)(F)F)nn(CC(=O)Nc2ccc(Cl)cc2)c1=O | > 100 µM | > 100 µM | 
44 | COc1ccc(Cc2cc(C)nn(C(C)C(=O)Nc3ccc(Br)cc3)c2=O)cc1 (stereo not drawn) | > 100 µM |  | 
